Results from ChEMBL document CHEMBL1147099, “In vitro and in vivo antibacterial activities of heteroaryl isothiazolones against resistant gram-positive pathogens” (Antimicrob Agents Chemother, 2007).
In brackets after ≈: the same amount, converted by molar mass.

Columns and labels:
Staphylococcus aureus [1] = experiment: Effect on cellular viability of methicillin-sensitive Staphylococcus aureus ATCC 29213 by measuring the time required for recovery at 10 times MIC after 1 hr; format: functional
Procedure, shortened: (§1)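 S. aureus in log phase, approximately 2–4 × 10^7 CFU/ml in CAMHB, was exposed to 10× MIC for 1 h at 35 to 37°C with shaking, then diluted 1:1,000 into prewarmed CAMHB. Viable counts were taken hourly for 4 to 8 h. PAE = T − C, the time to a 1-log10 rise, treated versus untreated. Mean of two independent experiments.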

Staphylococcus aureus [2] = experiment: Antibacterial activity against methicillin-susceptible Staphylococcus aureus after 24 hrs by broth microdilution method; format: functional
Procedure, shortened: (§2)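 Broth microdilution per CLSI in cation-adjusted Mueller-Hinton II broth, final inoculum approximately 5 × 10^5 CFU/ml. Plates were incubated aerobically at 35 to 37°C for 24 h. MIC was the lowest concentration giving no visible growth. Reserpine, where used, was at a final concentration of 20 μg/ml.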

Enterococcus faecium = experiment: Antibacterial activity against Enterococcus faecium; format: functional
Procedure, shortened: (§3)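 Aerobic isolates run by CLSI broth microdilution in cation-adjusted Mueller-Hinton II broth (streptococci plus 2–5% lysed horse blood), about 5 × 10^5 CFU/ml final; 24 h at 35–37°C aerobically; MIC read as lowest concentration without visible growth.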

[3] = AUC (0-24 hrs) in mouse at 50 mg/kg, sc; format: ADME, organism-based; parameters: time < 24 hr, dose 50 mg/kg, route subcutaneous; details: plasma
Procedure, shortened: (§4)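 Fasted mice given one subcutaneous dose (20 or 50 mg/kg); blood taken from groups of three at 0.08, 0.25, 0.5, 1, 2, 4, 8, 24 h. Plasma protein-precipitated with cold acetonitrile plus internal standard, LC-MS/MS (C8, positive ESI, SRM); calibration 5–15,000 ng/ml. Noncompartmental analysis of mean concentrations; AUC to last quantifiable point by linear trapezoidal rule.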

Streptococcus pyogenes = experiment: Antibacterial activity against Streptococcus pyogenes; format: functional; procedure, shortened: as §3
Streptococcus viridans = experiment: Antibacterial activity against Streptococcus viridans after 24 hrs by broth microdilution method; format: functional
Procedure, shortened: (§5)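 CLSI broth microdilution in cation-adjusted Mueller-Hinton II broth, final inoculum about 5 × 10^5 CFU/ml for most strains; streptococci supplemented with 2–5% lysed horse blood, H. influenzae in Haemophilus test medium. Aerobic incubation at 35–37°C for 24 h; MIC = lowest concentration with no visible growth.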

[4] = Plasma half life in mouse at 20 mg/kg, sc; format: ADME, organism-based; parameters: dose 20 mg/kg, route subcutaneous
Staphylococcus aureus [5] = experiment: Antibacterial activity against methicillin-resistant Staphylococcus aureus after 24 hrs by broth microdilution method; format: functional; procedure, shortened: as §2
[6] = Cmax in mouse at 20 mg/kg, sc; format: ADME, organism-based; parameters: dose 20 mg/kg, route subcutaneous; details: in vivo; procedure, shortened: as §4
[7] = Cmax in mouse at 50 mg/kg, sc; format: ADME, organism-based; parameters: dose 50 mg/kg, route subcutaneous; details: in vivo; procedure, shortened: as §4
[8] = Tmax in mouse at 20 mg/kg, sc; format: ADME, organism-based; parameters: dose 20 mg/kg, route subcutaneous; details: in vivo; procedure, shortened: as §4
[9] = Plasma half life in mouse at 50 mg/kg, sc; format: ADME, organism-based; parameters: dose 50 mg/kg, route subcutaneous
Streptococcus pneumoniae = experiment: Antibacterial activity against Streptococcus pneumoniae by agar dilution method; format: functional
[10] = AUC (0-24 hrs) in mouse at 20 mg/kg, sc; format: ADME, organism-based; parameters: time < 24 hr, dose 20 mg/kg, route subcutaneous; details: plasma; procedure, shortened: as §4
Enterococcus faecalis = experiment: Antibacterial activity against Enterococcus faecalis; format: functional; procedure, shortened: as §3
[11] = Tmax in mouse at 50 mg/kg, sc; format: ADME, organism-based; parameters: dose 50 mg/kg, route subcutaneous; details: in vivo; procedure, shortened: as §4
Neisseria gonorrhoeae = experiment: Antibacterial activity against Neisseria gonorrhoeae after 24 hrs by broth microdilution method; format: functional; procedure, shortened: as §5
Staphylococcus aureus [12] = experiment: microbe, parasite or virus in culture; details: Mu50
Staphylococcus aureus [13] = experiment: Antibacterial activity against ethidium bromide-resistant Staphylococcus aureus Mu50 after 24 hrs by broth microdilution method; format: functional; details: Mu50, 24 h; procedure, shortened: as §2
Staphylococcus aureus [14] = experiment: Antibacterial activity against […] Staphylococcus aureus ATCC 29213 after 24 hrs by broth microdilution method; format: functional; details: ATCC 29213, 24 h; procedure, shortened: as §2
Staphylococcus aureus [15] = experiment: Antibacterial activity against ethidium bromide-resistant Staphylococcus aureus Mu50 in presence of 20 ug/ml reserpine after 24 hrs by broth microdilution method; format: functional; details: Mu50, 24 h; procedure, shortened: as §2
Staphylococcus aureus [16] = experiment: Antibacterial activity against […] Staphylococcus aureus ATCC 29213 in presence of 20 ug/ml reserpine after 24 hrs by broth microdilution method; format: functional; details: ATCC 29213, 24 h; procedure, shortened: as §2
Staphylococcus aureus [17] = experiment: Antibacterial activity against ethidium bromide-resistant Staphylococcus aureus BSA678 after 24 hrs by broth microdilution method; format: functional; details: BSA678, 24 h; procedure, shortened: as §2
Staphylococcus aureus [18] = experiment: Antibacterial activity against ethidium bromide-resistant Staphylococcus aureus BSA643 after 24 hrs by broth microdilution method; format: functional; details: BSA643, 24 h; procedure, shortened: as §2
Staphylococcus aureus [19] = experiment: Effect on cellular viability of methicillin-resistant Staphylococcus aureus Mu50 at 10 times MIC by measuring the time required for recovery at 10 times MIC after 1 hr; format: functional; procedure, shortened: as §1
Staphylococcus aureus [20] = experiment: Antibacterial activity in CD1 mouse inoculated with methicillin-resistant Staphylococcus aureus ATCC 33591 in thigh assessed as reduction of bacterial population at 10 mg/kg, sc after 4 hrs; format: functional; details: route subcutaneous
Procedure, shortened: (§6)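 Female CD-1 mice (19 to 28 g) were made neutropenic with cyclophosphamide 150 mg/kg i.p. at 4 days and 1 day before infection. Each thigh was injected i.m. with 0.1 ml of S. aureus suspension. A single s.c. dose was given 2 h postinfection, in groups of three mice. Thighs were homogenized in PBS and plated on trypticase soy agar overnight at 37°C. CFU/thigh was compared with controls at the time of treatment.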

Staphylococcus aureus [21] = experiment: Antibacterial activity in CD1 mouse inoculated with methicillin-sensitive Staphylococcus aureus ATCC 13709 in thigh assessed as reduction of CFU/thigh at 10 mg/kg, sc after 4 hrs; format: functional; details: route subcutaneous; procedure, shortened: as §6
Staphylococcus aureus [22] = experiment: Antibacterial activity in CD1 mouse inoculated with methicillin-resistant Staphylococcus aureus ATCC 33591 in thigh assessed as reduction of bacterial population at 10 mg/kg, sc after 6 hrs; format: functional; details: route subcutaneous; procedure, shortened: as §6
Staphylococcus aureus [23] = experiment: Antibacterial activity in CD1 mouse inoculated with methicillin-sensitive Staphylococcus aureus ATCC 13709 in thigh assessed as reduction of bacterial population at 10 mg/kg, sc after 24 hrs; format: functional; details: route subcutaneous; procedure, shortened: as §6
Staphylococcus aureus [24] = experiment: Antibacterial activity in CD1 mouse inoculated with methicillin-resistant Staphylococcus aureus ATCC 33591 in thigh assessed as reduction of bacterial population at 10 mg/kg, sc after 8 hrs; format: functional; details: route subcutaneous; procedure, shortened: as §6
Staphylococcus aureus [25] = experiment: Antibacterial activity in CD1 mouse inoculated with methicillin-resistant Staphylococcus aureus ATCC 33591 in thigh assessed as reduction of bacterial population at 10 mg/kg, sc after 24 hrs; format: functional; details: route subcutaneous; procedure, shortened: as §6

Row | Compound | Post anitbiotic effect (Staphylococcus aureus [1]) | MIC50 (Staphylococcus aureus [2]) | MIC90 (Staphylococcus aureus [2]) | MIC50 (Enterococcus faecium) | MIC90 (Enterococcus faecium) | AUC(0-t) at 24 h [3] | MIC50 (Streptococcus viridans) | MIC90 (Streptococcus viridans) | MIC50 (Staphylococcus aureus [5]) | MIC90 (Staphylococcus aureus [5]) | Cmax [6] | Cmax [7] | Tmax [8] | MIC50 (Streptococcus pneumoniae) | MIC90 (Streptococcus pneumoniae) | AUC(0-t) at 24 h [10] | MIC (Staphylococcus aureus [13]) | MIC (Staphylococcus aureus [14]) | MIC (Staphylococcus aureus [17]) | MIC (Staphylococcus aureus [18]) | also measured
1 | CCN1CC(C(=O)O)C(=O)c2cc(F)c(N3CCNCC3)cc21 (centres undefined) | 1.6 h |  |  |  |  |  |  |  |  |  |  |  |  |  |  |  |  |  |  |  | 
2 | CC(=O)NCC1CN(c2ccc(N3CCOCC3)c(F)c2)C(=O)O1 (single isomer, unassigned) [LINEZOLID] |  | 2 µg/mL (≈ 5.93 µM) | 2 µg/mL (≈ 5.93 µM) | 2 µg/mL (≈ 5.93 µM) | 2 µg/mL (≈ 5.93 µM) | 112000 ng·h/mL | 1 µg/mL (≈ 2.96 µM) | 1 µg/mL (≈ 2.96 µM) | 2 µg/mL (≈ 5.93 µM) | 2 µg/mL (≈ 5.93 µM) | 12200 ng/mL | 25500 ng/mL | 30 min | 1 µg/mL (≈ 2.96 µM) | 1 µg/mL (≈ 2.96 µM) | 29100 ng·h/mL |  |  |  |  | MIC50 (Streptococcus pyogenes): 1 µg/mL (≈ 2.96 µM); MIC90 (Streptococcus pyogenes): 1 µg/mL (≈ 2.96 µM); half-life [4]: 70.2 min; half-life [9]: 131 min; MIC50 (Enterococcus faecalis): 2 µg/mL (≈ 5.93 µM); MIC90 (Enterococcus faecalis): > 16 µg/mL; Tmax [11]: 60 min
3 | O=C(O)c1cn(C2CC2)c2cc(N3CCNCC3)c(F)cc2c1=O [CIPROFLOXACIN] |  |  |  |  |  | 14400 ng·h/mL |  |  |  |  | 3360 ng/mL | 7720 ng/mL | 30 min |  |  | 5950 ng·h/mL | 32 µg/mL (≈ 96.6 µM) | 0.25 µg/mL (≈ 0.754 µM) | > 64 µg/mL | 128 µg/mL (≈ 386 µM) | MIC50 (Neisseria gonorrhoeae): 0.004 µg/mL (≈ 0.0121 µM); MIC90 (Neisseria gonorrhoeae): 0.008 µg/mL (≈ 0.0241 µM); MIC (Staphylococcus aureus [12]): > 64 µg/mL; MIC (Staphylococcus aureus [15]): 32 µg/mL; MIC (Staphylococcus aureus [16]): 0.25 µg/mL; Tmax [11]: 30 min
4 | CC[n+]1c(-c2ccccc2)c2cc(N)ccc2c2ccc(N)cc21.[Br-] [HOMIDIUM BROMIDE] |  |  |  |  |  |  |  |  |  |  |  |  |  |  |  |  | 64 µg/mL | 4 µg/mL | 4 µg/mL | 16 µg/mL | MIC (Staphylococcus aureus [15]): 64 µg/mL; MIC (Staphylococcus aureus [16]): 0.03 µg/mL
5 | COc1c(N2C[C@@H]3CCCN[C@@H]3C2)c(F)cc2c(=O)c(C(=O)O)cn(C3CC3)c12 [MOXIFLOXACIN] | 1.6 h |  |  |  |  |  |  |  |  |  |  |  |  |  |  |  | 4 µg/mL (≈ 9.96 µM) | 0.06 µg/mL (≈ 0.149 µM) | > 64 µg/mL | 16 µg/mL (≈ 39.9 µM) | MIC (Staphylococcus aureus [12]): 64 µg/mL (≈ 159 µM); Post anitbiotic effect (Staphylococcus aureus [19]): 1.5 h
6 | CN[C@H](CC(C)C)C(=O)N[C@H]1C(=O)N[C@@H](CC(N)=O)C(=O)N[C@H]2C(=O)N[C@H]3C(=O)N[C@H](C(=O)N[C@H](C(=O)O)c4cc(O)cc(O)c4-c4cc3ccc4O)[C@H](O)c3ccc(c(Cl)c3)Oc3cc2cc(c3O[C@@H]2O[C@H](CO)[C@@H](O)[C@H](O)[C@H]2O[C@H]2C[C@](C)(N)[C@H](O)[C@H](C)O2)Oc2ccc(cc2Cl)[C@H]1O [VANCOMYCIN] |  | 1 µg/mL (≈ 0.69 µM) | 2 µg/mL (≈ 1.38 µM) | > 32 µg/mL | > 32 µg/mL |  | 0.5 µg/mL (≈ 0.345 µM) | 1 µg/mL (≈ 0.69 µM) | 1 µg/mL (≈ 0.69 µM) | 8 µg/mL (≈ 5.52 µM) |  |  |  | 0.5 µg/mL (≈ 0.345 µM) | 0.5 µg/mL (≈ 0.345 µM) |  |  |  |  |  | CFU/ml (Staphylococcus aureus [20]): 0.32; CFU/ml (Staphylococcus aureus [21]): 0.31; CFU/ml (Staphylococcus aureus [22]): 0.49; CFU/ml (Staphylococcus aureus [23]): 1.37; CFU/ml (Staphylococcus aureus [24]): 0.58; CFU/ml (Staphylococcus aureus [25]): 0.31; MIC50 (Enterococcus faecalis): 2 µg/mL (≈ 1.38 µM); MIC90 (Enterococcus faecalis): > 32 µg/mL
